# Bioassay records from PubChem BioAssay.
# Most compounds without a hit are left out; they make up all but 3% or so of the library.
# Insulin prom inh – inhibitors of insulin promoter-driven GFP, primary screen, imaging, TRM-6 cells (human fetal islet line), eGFP reporter, cell count. reporter expression induced with tamoxifen. inhibition, % at 2 µM. 0.9% of 130,000 active. AID 1273, 2008;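 active = inhibition above the mean plus 3 SD, with well images judged a real hit on visual review, cut at about 60% in these data, passing the limit was not always enough; inconclusive = inhibition over the cutoff but images rejected on review; inactive = inhibition not above the cutoff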
# RAM inhibit – inhibitors of the yeast RAM network, primary screen, dse1pr::URA3 reporter, 5-FOA selection. S. cerevisiae dse1pr::URA3 reporter, 5-FOA growth OD615, 2 d; analog-sensitive cbk1-as2 kinase mutant strain. AID 868, 2007. 1.8% of 190,000 active. inhibition, % at 50 µM;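 active = inhibition above a set limit, 3 SD over mean compound inhibition, cut at about 8.4% in these data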;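 also: 0% = DMSO-only wells with no growth and 100% = 10 µM 1-NA-PP1 full growth; inhibition rescues growth on 5-FOA so higher OD means more RAM inhibition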
# Insulin prom up – insulin promoter activators in MIN6 cells, imaging, high-content screening, mouse beta cells; MIN6 insulin promoter-GFP reporter; hits give high values; z-score at 5 µM; 0.3% of 190,000 active; AID 1625, 2009;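 active = z-score above 3 at 5 µM with at least 500 cells counted in the well; inconclusive = wells under 500 cells, flagged as cytotoxic or low count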
# Yeast life ext – compounds extending yeast replicative lifespan, primary screen, S. cerevisiae, OD615. 0.68% of 130,000 active. inhibition of the nicotinamide effect, % at 10 µM. S. cerevisiae growth with nicotinamide; deaD strain in restrictive glucose medium;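 active = inhibition above a set limit, placed 3 SD over the median of all compounds, cut at about 26% in these data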;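 also: 0% = nicotinamide-treated wells and 100% = cells grown without nicotinamide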
#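 Assay system: engineered S. cerevisiae DeaD replicative-lifespan strain, galactose-grown log-phase cells; medium: restrictive CSMM-D dextrose medium; also added: nicotinamide, 1.5 mM, co-present with compound; schedule: 48 h compound exposure at 30 °C, humidified; detection: absorbance at 615 nm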
# Yeast growth inh – growth inhibitors of yeast BB579 in restrictive medium, primary screen, yeast lifespan-shortening project, S. cerevisiae. OD615, 48 h. inhibition, % at 10 µM. 0.51% of 140,000 active. AID 804, 2007;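 active = inhibition above a set limit, 3 SD over the mean compound inhibition, cut at about 44% in these data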
#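 Test system: Saccharomyces cerevisiae DeaD strain BB579, replicative lifespan model yeast | Buffer or medium: Restrictive CSMM-D medium | Doses: One dose, 10 µM compound with 0.25% DMSO | Incubation: 48 h exposure, 30 °C | Detection: Culture absorbance at 615 nm | Control set: Amphotericin B at 10 µg/mL as positive control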
# The depositor's hits bear a star; ? = inconclusive; . = no result given.
SMILES,Insulin prom inh,RAM inhibit,Insulin prom up,Yeast life ext,Yeast growth inh
Cc1ccccc1NC(=O)c1sc(Cl)nc1-c1ccccc1,-37,0,1.7,-11,6
Cc1ccc(-n2c(=O)[nH]cc(C(=O)Nc3ccc4c(c3)OCCO4)c2=O)cc1C,86*,2,-0.14,2,-26
COc1c(S(=O)(=O)N2CCN(c3ccc(F)cc3)CC2)ccc(Cl)c1Cl,74*,5,-0.89,-2,-31
CC(C)OP(=O)(OC(C)C)C(NC(=O)c1ccccc1)C(N)=O (stereo not given),.,.,0.25,.,.
Cc1ccc(S(=O)(=O)N2CCC(C(=O)NNC(=O)c3cccnc3)CC2)cc1,.,0,-0.08,.,.
CNC(=S)N(CCc1ccc(S(N)(=O)=O)cc1)C1CC(=O)N(c2ccccc2F)C1=O (stereo not given),.,9.4*,1.5,.,.
CCOc1ccc2nc(SCC(=O)NC(=O)C(C)C)sc2c1,100*,1,-0.23,.,.
CCOc1ccccc1N=CC1=C(O)CC(c2ccccc2)CC1=O (stereo not given),-79,11*,-1.3,.,.
NNC(=O)c1ccc(COc2ccc3c(c2)CCC3)o1,.,-1,-0.07,-9,91*
O=c1c2ccccc2nc2sc3ccccc3n12,-9,5,-1.2,-3,85*
C[C@@H]1NC(=O)c2cc([N+](=O)[O-])cc(I)c2OCC[C@@H](C(N)=O)NC(=O)[C@H](CCC(=O)O)NC1=O,14,1,0.56,13,-22
COc1ccc(C)cc1S(=O)(=O)N(CC(=O)N1CCOCC1)Cc1ccccc1,.,0,-0.55,-5,-22
O=C(Nc1ccccc1N1CCN(c2ccccc2)CC1)c1ccccc1,.,2,-0.71,.,.
CN1C(=O)/C(=C/c2ccc3c(c2)OCO3)N=C1c1ccccc1,-23,6,0.11,-1,6
CCOCCCNC(=O)c1ccc(NC(C)=O)cc1,39,0,.,-3,-20
N/C(=N\N=C\c1ccc2c(c1)OCO2)SC1CC(=O)N(c2ccc(C(=O)O)cc2)C1=O (stereo not given),.,8.6*,.,.,.
Cc1cccc(OC(=O)n2c(=S)oc3cc(Cl)ccc32)c1,.,-2,-0.31,64*,-10
C=CCNc1nc(SCC=C)nc2ccsc12,83*,-1,-0.23,-25,-42
CCCc1cc(-c2n[nH]c(=S)n2CC)cs1,?,-1,-0.79,.,.
COC(=O)c1cc2occc2n1Cc1c(F)cccc1Cl,.,0,3.1*,-23,-37
Cc1nc(S(=O)(=O)Cc2ccccc2Cl)nc2c1CCC2,73*,0,0.71,.,.
COc1ccc(NC(=O)/C(Cl)=C(/Cl)S(=O)Cc2ccccc2)cn1 (stereo not given),.,1,-1.2,53*,-58
CCn1c2ccccc2c2cc(NC(=O)c3cccc(OC)c3OC)ccc21,.,4,-1.3,-4,-24
CCc1nc2c(c(=O)c3ccccc3n2C)c(=O)n1C1CCCCCC1,-55,3,0.13,28*,-36
COC(=O)c1cc(-c2ccc(S(=O)(=O)N3CCCCC3)cc2)c(C(F)(F)F)s1,.,.,0.08,.,.
SMILES,Insulin prom inh,RAM inhibit,Insulin prom up,Yeast life ext,Yeast growth inh
Cc1nn(CC2CC2)c(=O)n1-c1ccccc1,.,1,-0.3,.,.
O=C(O)CNC(=S)N(Cc1ccccc1)Cc1cccs1,.,2,1.2,.,.
Cc1ccc(O)c(-c2cc(-c3ccccc3F)[nH]n2)c1,19,3,1.1,-9,-47
Fc1ccccc1C1c2cccn2CCN1C(=S)Nc1ccc(Br)cc1 (stereo not given),.,1,0.46,.,.
O=C(CSCC(=O)OCC(=O)c1ccc(Br)cc1)Nc1cccc2ccccc12,.,10*,0.84,-17,-44
O=C(CC(Nc1ccccc1)C(=O)O)c1ccccc1 (stereo not given),.,3,-1,-7,-70
O=Cc1c(Sc2ccccn2)nc2ccccn2c1=O,8,1,1.2,.,0
COc1ccc2c(=O)c3c(=O)n(Cc4ccco4)c(C(C)C)nc3oc2c1,-6,2,0.1,.,-22
O=C(Cn1ncc(Cl)c(Cl)c1=O)c1ccc(Cl)cc1,-8,2,.,.,12
C=CCn1c(SCC(=O)N2CCOCC2)nc2sc3c(c2c1=O)CCCC3,11,0,-2.6,-10,-50
O=C(COc1c(Br)cc(Br)c2cccnc12)N1CCCCC1,.,-1,-1.1,.,.
O=C(O)c1sccc1SCc1ccc(Cl)cc1Cl,12,3,.,8,-64
CCCCCOC(=O)C(C)Sc1n[nH]c(=O)[nH]c1=O (stereo not given),.,0,0.21,.,.
CC(=O)OCCNc1cc(SCc2ccco2)c2nonc2c1[N+](=O)[O-],-52,9.5*,0.17,4,-45
O=C(CNC(=S)N(CCCN1CCOCC1)Cc1cccs1)NC1CCCCC1,.,0,-1.2,.,.
CNC(=O)COC(=O)COc1ccc2c(C)cc(=O)oc2c1,.,0,0.4,.,.
CCOc1cc(Br)c(CC(=O)O)cc1OCC,.,.,0.79,.,.
Cc1ccc(C2CC(=O)NC(SCc3ccccc3)=C2C#N)o1 (stereo not given),.,1,3.4*,6,-10
Cc1cccc(-n2c3nc(=O)[nH]c(=O)c-3cc3c(C)nn(-c4ccccc4)c32)c1,62*,1,-0.37,1,-13
O=C(OCC#CCSc1nnc(-c2ccc(Br)cc2)o1)c1ccco1,.,10*,0.43,5,-38
Cc1cc(/C=C2/NC(=O)N(Cc3ccccc3F)C2=O)c(C)n1C(C)C,-43,9.1*,0.69,-1,-36
Cc1c(NS(=O)(=O)c2ccc(Cl)c(C(=O)OCC(=O)NCc3ccco3)c2)c(=O)n(-c2ccccc2)n1C,-14,0,-0.18,.,.
CCc1ccc(NC(=S)N2CCCCCCC2)cc1,79*,0,0.19,.,.
NNc1nc2c(F)cc(F)cc2s1,41,0,-2.4,-4,-35
COc1cccc2c(=O)n(CC(=O)Nc3ccc(F)cc3)ccc12,.,3,0.1,-5,-9
SMILES,Insulin prom inh,RAM inhibit,Insulin prom up,Yeast life ext,Yeast growth inh
CC(C)c1ccc2occ(-c3nn[nH]n3)c(=O)c2c1,36,1,0.08,59*,-27
CCOC(=O)c1c(C)[nH]c(C(=O)Cn2nnc(-c3ccccc3)n2)c1C,4,8.9*,.,-4,-50
COc1cccc(NC(=S)NC2CC(C)(C)NC(C)(C)C2)c1,19,0,-0.02,1,-37
Cc1cc(=O)oc2cc(OCC(=O)OCC(=O)NC3CC3)ccc12,.,1,3.8*,.,.
COc1ccc(/C=C2\SC(=N)N(c3nccs3)C2=O)cc1OC,6,-1,-0.86,38*,-28
Cc1ccc(NC(=O)c2ccccc2NS(=O)(=O)c2ccc(F)cc2)cc1S(=O)(=O)N1CCCCC1,.,8.9*,-1.8,7,-37
O=C(COC(=O)c1ccc(S(=O)(=O)Nc2ccccc2)cc1)NCc1ccco1,14,1,.,-3,-60
O=c1cc(-c2ccccc2Cl)oc2ccc([N+](=O)[O-])c(O)c12,35,5,0.06,64*,-42
